19 compounds from ChEMBL document CHEMBL5532693, “Design, synthesis and antimycobacterial activity of imidazo[1,5-a]quinolines and their zinc-complexes” (RSC Med Chem, 2024) can be followed below.

≈ marks a conversion by molar mass, not a printed value.

The test system of one series is Calu-3. Put plainly: Cytotoxicity against human Calu-3 cells assessed as reduction in cell viability at 100 uM incubated for 48 hrs by CellTiter-Glo Luminescent Cell Viability assay. The series is classed as toxicity, cell-based. To be noted: calu-3, 48 h. Summed up: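 Confluent Calu-3 cells in DMEM/F-12 GlutaMAX with 10% FCS and 1% penicillin/streptomycin, 37°C, 5% CO2. Compounds were dissolved in DMSO (10 mM stocks) and tested once at 100 μM final with 1% DMSO, in triplicate, for 48 h. ATP luminescence was normalized to the DMSO control (100%). Viability below 80% was classed as cytotoxic. Ionomycin 100 μM served as positive control.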
Background: ATP-based viability assays read luminescence as a measure of living cells.

For series [1], the system named is Mycobacterium tuberculosis. As to the kind of experiment: Antibacterial activity against Mycobacterium tuberculosis H37Ra assessed as inhibition of bacterial growth incubated for 7 days by BacTiter-Glo reagent based assay. The series is classed as functional. Summed up:
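M. tuberculosis H37Ra pre-grown 14 days in 7H9 with palmitic acid, casitone, BSA, catalase and 0.2% glycerol (37°C, 180 rpm, 85% rH). Diluted to McFarland 1, then to 1 × 10⁶ cells/mL. Compounds were in DMSO. Plates were held 7 days microaerophilic at 37°C/5% CO₂, with ATP luminescence read-out. MIC was the lowest concentration giving ≥85% inhibition versus blank-normalised untreated growth.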

For series [2], the system named is Mycobacterium tuberculosis. Put plainly: Antibacterial activity against Mycobacterium tuberculosis. The series is classed as functional.

In the case of `c1ccc(-c2nc(-c3ccccc3)n3c2ccc2ccccc23)cc1`, the Activity entry with Calu-3 is reported as “Non-Toxic”.

`c1ccc(-c2nc(-c3ccccn3)c3ccc4ccccc4n23)cc1`: the Activity result in the series on Calu-3 was “Toxic”.

One may read the MIC as the least concentration at which growth counts as inhibited. For `c1ccc(-c2nc(-c3ccccn3)n3c2ccc2ccccc23)cc1`, the Activity result in the series on Calu-3 was “Toxic”. In series [1] (168 h, time 7 day), the minimal inhibitory concentration (MIC) was determined as 25 µM (≈ 8.03 µg/mL).

Regarding `NNC(=O)c1ccncc1` [ISONIAZID], in series [2], inhibition of growth (MIC) required 0.3 µM (≈ 0.0411 µg/mL).

`c1ccc(-c2nc(-c3cccs3)c3ccc4ccccc4n23)cc1`: the Activity entry with Calu-3 is given as “Non-Toxic”.

For the compound `NCC[C@H](O)C(=O)N[C@@H]1C[C@H](N)[C@@H](O[C@H]2O[C@H](CN)[C@@H](O)[C@H](O)[C@H]2O)[C@H](O)[C@H]1O[C@H]1O[C@H](CO)[C@@H](O)[C@H](N)[C@H]1O` [AMIKACIN], the lowest concentration to inhibit growth in series [2] (MIC) was 0.4 µM (≈ 0.234 µg/mL).

Consider `COc1nc2ccc(Br)cc2cc1[C@@H](c1ccccc1)[C@@](O)(CCN(C)C)c1cccc2ccccc12` [BEDAQUILINE], for which the MIC in series [2] is 0.03 µM (≈ 0.0167 µg/mL).

Take `c1ccc(-c2nc(-c3cc4ccccc4cn3)c3ccc4ccccc4n23)cc1`: the Activity entry in the series on Calu-3 is given as “Non-Toxic”. Besides, in series [1] (168 h, time 7 day), the MIC was found to be 0.5 µM (≈ 0.186 µg/mL).

With `c1ccc(N(c2ccccc2)c2nc(-c3ccccn3)c3ccc4ccccc4n23)cc1`, in the series with Calu-3, the Activity entry is “Non-Toxic”.

For `C[C@H]1COc2c(N3CCN(C)CC3)c(F)cc3c(=O)c(C(=O)O)cn1c23` [LEVOFLOXACIN ANHYDROUS], it took 0.8 µM (≈ 0.289 µg/mL) to inhibit growth in series [2] (MIC).

Take `c1ccc(-c2nc(-c3cccc4ccccc34)n3c2ccc2ccccc23)nc1`: in the series with Calu-3, the Activity result is “Toxic”. Further, the MIC in series [1] (168 h, time 7 day) worked out at 1 µM (≈ 0.371 µg/mL).

`CN(C)c1ccccc1-c1nc(-c2ccccc2)n2c1ccc1ccccc12`: the Activity entry in the series on Calu-3 is recorded as “Toxic”.

Regarding `c1ccc(-c2ccc(-c3nc(-c4ccccc4)n4c3ccc3ccccc34)nc2)cc1`, the Activity result in the series with Calu-3 is on record as “Non-Toxic”.

In series [2], `CC[C@@H](CO)NCCN[C@@H](CC)CO` [ETHAMBUTOL] gave an MIC of 0.3 µM (≈ 0.0613 µg/mL).

`CCc1cc(C(N)=S)ccn1` [ETHIONAMIDE]: in series [2], the MIC is 10 µM (≈ 1.66 µg/mL).

Turning to GENTAMICIN, in series [1] (time 7.0 day), the MIC turned out to be 4 µM.

In the case of `c1ccc(-c2nc(-c3ccccn3)n3c2ccc2ccccc23)nc1`, in the series with Calu-3, the Activity result is “Non-Toxic”. Moreover, in series [1] (168 h, time 7 day), the minimum inhibitory concentration (MIC) is 6 µM (≈ 1.93 µg/mL).

As for `c1ccc(-c2nc(-c3ncccn3)c3ccc4ccccc4n23)cc1`, in the series on Calu-3, the Activity entry is “Toxic”.

Turning to `COc1ccccc1-c1nc(-c2ccccc2)n2c1ccc1ccccc12`, the Activity result with Calu-3 is listed as “Non-Toxic”.
